Hits are enriched below; roughly 3.4% of the tested compounds scored in any of these assays.
Runt-SMMHC FRET = inhibitors of human RUNX1 Runt domain binding to CBFb-SMMHC | Q01196+Q13951 | Cerulean-Runt/Venus-CBFb-SMMHC FRET ratio 530/480, 1 h | inhibition, % at 20 µM | actives 0.74% (n = 220,000);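 active = mean inhibition across duplicate retests at 20 µM reaching about 50%, limit read from the data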;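 also: 0% = DMSO wells and 100% = wells with excess untagged CBFb-SMMHC; inhibitors lower the FRET ratio by blocking Runt binding to CBFb-SMMHC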
Efa HMGR inh = blocks class II HMG-CoA reductase of Enterococcus faecalis; purified E. faecalis HMGR, NADPH absorbance 340 nm kinetic; inhibition, % at 10 µM; actives 0.41% (n = 190,000);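 active = inhibition above a set limit, the median over all tested compounds plus 3 SD, cut at about 9.5% in these data; inconclusive = no clear call, values can overlap the other calls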;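 also: enzyme runs in reverse so mevalonate oxidation gives rising NADPH absorbance; 0% = complete reaction with DMSO and 100% = background rate lacking mevalonate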
Runt-CBFb FRET = Runt domain-CBFb interaction inhibition; Q01196+Q13951; Cerulean-Runt/Venus-CBFb FRET ratio 530/480, 1 h; inhibition, % at 20 µM; actives 0.46% (n = 220,000);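 active = inhibition over about 50% at 20 µM in the single-dose screen, limit read from the data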;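 also: 0% = DMSO wells and 100% = excess unlabeled CBFb competitor control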
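test system = Cerulean-Runt domain fusion protein, energy donor | probe or stimulus = Venus-CBFb binding partner, 100 nM | incubation = two 1 h room-temperature incubations shielded from light | detection = fluorescence energy transfer, 422 nm excitation, 530/480 nm emission | measure = loss of energy transfer signal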
Wee1 degr inh = human Wee1 degradation inhibition, primary screen; AID 1321; HeLa Luc-Wee1K328M stability, luciferase luminescence; 100% = proteasome inhibitor MG132 effect; actives 1.2% (n = 220,000); reporter increase, % at 5 µM;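 active = activation above the mean of all tested compounds plus 3 SD, set per screening run, cut at about 8.8% in these data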;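 also: cells exposed to compound for 20 h before luminescence read; 0% = DMSO alone and 100% = MG132 at 30 µM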
RanGTP-Impb inh = inhibitors of RanGTP-importin-beta interaction, primary screen, biochemical, FRET, CFP-Ran, YFP-importin-beta, homogeneous. cell-free CFP-Ran/YFP-importin-beta FRET ratio. inhibition, % (no concentration beside the values). actives 1.1% (n = 300,000). AID 2216;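 active = more than half of the replicate wells show a fall in the fluorescence ratio signal beyond about 16%, limit read from the data, passing the limit was not always enough; inconclusive = exactly half of the replicate wells pass the set limit; inactive = fewer than half of replicates pass the limit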;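 also: 0% = DMSO wells and 100% = Ran loaded with GDP instead of GTP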
PHOSPHO1 inh = blocks human PHOSPHO1 phosphatase activity; Q8TCT1; recombinant PHOSPHO1, absorbance phosphatase assay; inhibition, % at 13.3 µM; actives 1.1% (n = 290,000); AID 1565; in the data active = inhibition above about 60%
Target sequence (Q8TCT1 whole entry, looked up): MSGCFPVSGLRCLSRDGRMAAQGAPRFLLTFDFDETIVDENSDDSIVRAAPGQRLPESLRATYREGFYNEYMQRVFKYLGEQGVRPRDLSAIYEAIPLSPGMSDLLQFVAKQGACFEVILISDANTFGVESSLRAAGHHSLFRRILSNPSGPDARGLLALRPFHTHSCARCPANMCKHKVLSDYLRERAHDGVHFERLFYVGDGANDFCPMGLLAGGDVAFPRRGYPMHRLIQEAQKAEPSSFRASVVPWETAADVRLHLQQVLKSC
Numbers without * were called inactive; ? = inconclusive; . = no result given.

SMILES | Runt-SMMHC FRET | Efa HMGR inh | Runt-CBFb FRET | Wee1 degr inh | RanGTP-Impb inh | PHOSPHO1 inh
CCOC(=O)C(C(=O)Nc1ccccn1)C1CCCCC1 (stereo unspecified) | 5.3 | 0.6 | -1.4 | -0.4 | 4.2 | 70.2*
COc1cc(NS(=O)(=O)c2cn(C)cn2)cc(OC)c1OC | . | . | . | . | -0.6 | 22.3
COc1cc(C2C(C(C)=O)=C(O)C(=O)N2c2ccc(Br)cn2)ccc1O (stereo unspecified) | 0.4 | -2.4 | 1.9 | -0.5 | 4.3 | -22.6
O=[N+]([O-])c1cccc(-n2cccc2/C=N/Nc2nc(N3CCCCC3)nc(N3CCCCC3)n2)c1 | -4.0 | 6.9 | -1.4 | -0.5 | -5.6 | -1.1
CC1CCN(Cc2cc(=O)oc3cc(O)c(Cl)cc23)CC1 | . | . | . | . | 117.9* | 36.0
Oc1cc2ccccc2cc1-c1n[nH]c(=S)n1Cc1ccco1 | 22.6 | -2.5 | 34.6 | -2.4 | -2.3 | 18.3
O=C(CSc1nc2ccccc2n1CC(=O)NCc1ccccc1)NCc1ccco1 | -29.3 | -7.5 | -12.2 | 0.7 | 6.5 | 69.2*
O=C(N/N=C/c1ccc(Br)s1)c1ccc([N+](=O)[O-])cc1 | -21.5 | 0.2 | -5.1 | 9.0* | -1.2 | 28.0
Cc1cc(C)c(S(=O)(=O)N2CC=C(c3ccccc3)CC2)c(C)c1 | . | . | . | . | 3.7 | .
O=C(c1ccc(COc2ccccc2Cl)o1)N1N=C(C(F)F)CC1(O)C(F)F (stereo unspecified) | -2.3 | -2.7 | -3.4 | 10.6* | 0.6 | -19.4
O=C(CNC(=O)c1nc[nH]c1C(=O)N1CCN(c2ccccc2)CC1)OCc1ccccc1 | . | . | . | . | 0.4 | -24.2
Fc1ccc(-c2csc3ncnc(Nc4ccc(N5CCOCC5)cc4)c23)cc1 | -2.8 | -1.2 | 1.9 | 3.4 | -4.5 | 49.5
Brc1ccc(-c2nnc(-c3cccc(Br)c3)o2)cc1 | 2.8 | -9.4 | 2.1 | 10.4* | -3.0 | 16.9
COc1ccc(-c2oc3cccnc3c2C#CCO)cc1 | . | . | . | . | 5.1 | -1.7
c1ccc2c(c1)oc1c(NCCCn3ccnc3)ncnc12 | -0.7 | -4.0 | -2.1 | 1.4 | 1.8 | 71.6*
N#CC1=C2SCN(c3ccccc3)CN2C(=O)CC1c1c(Cl)cccc1Cl (stereo unspecified) | 39.4 | 1.0 | 7.5 | -2.0 | 1.6 | 91.5*
Cc1ccc(S(=O)(=O)N(C)c2ccc(C(=O)NCc3ccccn3)cc2)cc1 | -0.1 | 1.1 | -0.8 | -0.7 | . | 37.3
COc1ccc(OC)c(S(=O)(=O)N2CCC(C(=O)N3CCCCCC3)CC2)c1 | . | . | . | . | 8.7 | 36.2
CCOC(=O)CCC(NC(=O)c1ccccc1C(=O)NC(CCC(=O)OCC)C(=O)OCC)C(=O)OCC (stereo unspecified) | -3.6 | 7.4 | 0.4 | 0.7 | 3.9 | 64.7*
CCCCCC(=O)Nc1c(-c2ccc(OC)cc2)c(=O)c2ccccc2n1C | -0.4 | -2.1 | -0.8 | 9.9* | -1.3 | -11.1
CCOC(=O)c1c(/N=C/c2cccc(C)c2O)sc2c1CCN(C)C2 | 13.0 | -1.7 | 36.8 | -1.4 | 12.0 | -1.0
COCCCNC(=O)C1Cc2cc(S(=O)(=O)N3CCCC3)ccc2N1C(C)=O (stereo unspecified) | . | . | . | . | 1.7 | 11.6
Cn1cc(S(=O)(=O)NCc2ccc(F)cc2)c(=O)n(C)c1=O | . | . | . | . | 1.1 | -7.4
O=C(c1cccc(NS(=O)(=O)c2cccc(F)c2)c1)N1CCCC1 | . | . | . | . | -2.1 | .
COc1ccccc1N(C(=O)c1ccco1)C(C(=O)NC1CCCC1)c1ccncc1 (stereo unspecified) | . | . | . | . | -0.7 | 23.7
SMILES | Runt-SMMHC FRET | Efa HMGR inh | Runt-CBFb FRET | Wee1 degr inh | RanGTP-Impb inh | PHOSPHO1 inh
O=C(Nc1nc(-c2ccccn2)cs1)c1ccc([N+](=O)[O-])o1 | 9.1 | . | 31.3 | 4.5 | 3.2 | 92.7*
CC(=O)Nc1cc2c(ccc3ccccc32)oc1=O | 6.3 | -3.9 | -0.9 | 4.2 | ? | 6.7
N#Cc1c(Cl)nc(SCc2ccccc2)nc1-c1ccccc1 | -2.3 | -11.1 | 112.9* | -2.5 | . | 95.9*
CN(C)Cc1cc(O)c(CN(C)C)cc1O | 69.3* | . | 4.3 | 1.5 | 1.4 | 7.2
O=C(O)c1ccc2nc(-c3ccco3)c(-c3ccco3)nc2c1 | 8.5 | -6.5 | 45.9 | 6.8 | . | 14.6
O=C1OCC(Cn2c3ccccc3c3ccccc32)O1 (stereo unspecified) | 1.0 | -2.7 | -0.5 | -3.0 | 8.2 | 77.6*
CC(=O)c1c(C)n(CC(=O)NCc2ccco2)c2ccccc12 | -0.5 | 0.4 | -1.9 | -1.0 | -1.4 | 68.6*
